Legend:
Test in all cases: SPR analysis
Format in all cases: binding
[1] = target: mitogen-activated protein kinase (MAPK1) (Homo sapiens, UniProt P28482); conditions: for kon: read-out: Ka (association rate constant); for koff: read-out: Kd (dissociation rate constant)
In short: (§1)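 Each protein was amine-coupled to the chip after NHS/EDC (1:1, v/v) activation, at 14,874 RU (MMP-9), 11,000 RU (MAPK1), 11,800 RU (NFKB1) and 11,000 RU (TNF-α). A reference channel was activated and blocked without protein. Analytes flowed at 30 μL/min, with 60 s association and 120 s dissociation. Curves were fitted with 1:1 Langmuir and steady-state affinity models to give Ka, Kd and KD.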

[2] = target: T1, nuclear factor kappa B (NFKB1) (Homo sapiens, UniProt P19838)
T1 sequence (P19838 1-968): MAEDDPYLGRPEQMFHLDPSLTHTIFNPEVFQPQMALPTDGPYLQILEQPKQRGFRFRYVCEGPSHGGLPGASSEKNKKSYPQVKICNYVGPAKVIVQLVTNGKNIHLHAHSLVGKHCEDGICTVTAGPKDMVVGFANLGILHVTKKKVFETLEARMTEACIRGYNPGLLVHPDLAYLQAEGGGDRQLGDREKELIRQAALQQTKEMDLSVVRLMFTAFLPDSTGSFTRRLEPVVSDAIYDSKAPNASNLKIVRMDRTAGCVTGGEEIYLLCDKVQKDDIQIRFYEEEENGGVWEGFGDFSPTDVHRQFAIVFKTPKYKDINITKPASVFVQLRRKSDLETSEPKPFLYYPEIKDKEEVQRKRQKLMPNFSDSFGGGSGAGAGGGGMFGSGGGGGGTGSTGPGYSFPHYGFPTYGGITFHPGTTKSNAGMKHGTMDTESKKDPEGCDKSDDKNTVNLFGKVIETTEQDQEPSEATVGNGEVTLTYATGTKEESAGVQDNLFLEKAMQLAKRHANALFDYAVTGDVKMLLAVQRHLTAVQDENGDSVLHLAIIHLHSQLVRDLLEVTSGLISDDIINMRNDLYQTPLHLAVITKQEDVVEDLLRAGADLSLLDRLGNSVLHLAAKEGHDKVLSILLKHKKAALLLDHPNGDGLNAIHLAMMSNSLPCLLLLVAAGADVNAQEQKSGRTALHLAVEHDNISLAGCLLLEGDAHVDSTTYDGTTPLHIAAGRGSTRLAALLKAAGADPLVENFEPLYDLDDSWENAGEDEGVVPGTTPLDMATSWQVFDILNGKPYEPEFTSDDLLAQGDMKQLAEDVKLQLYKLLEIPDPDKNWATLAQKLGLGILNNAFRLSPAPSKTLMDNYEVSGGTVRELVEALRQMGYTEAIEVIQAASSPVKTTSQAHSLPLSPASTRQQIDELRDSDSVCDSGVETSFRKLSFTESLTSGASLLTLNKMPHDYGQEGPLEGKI
In short: as §1

[3] = target: tumor necrosis factor (TNF-α) (Homo sapiens, UniProt P01375)
In short: as §1

[4] = target: matrix metalloproteinase-9 (MMP-9) (Homo sapiens, UniProt P14780)
In short: as §1

Chain of mitogen-activated protein kinase (MAPK1) (P28482 whole entry): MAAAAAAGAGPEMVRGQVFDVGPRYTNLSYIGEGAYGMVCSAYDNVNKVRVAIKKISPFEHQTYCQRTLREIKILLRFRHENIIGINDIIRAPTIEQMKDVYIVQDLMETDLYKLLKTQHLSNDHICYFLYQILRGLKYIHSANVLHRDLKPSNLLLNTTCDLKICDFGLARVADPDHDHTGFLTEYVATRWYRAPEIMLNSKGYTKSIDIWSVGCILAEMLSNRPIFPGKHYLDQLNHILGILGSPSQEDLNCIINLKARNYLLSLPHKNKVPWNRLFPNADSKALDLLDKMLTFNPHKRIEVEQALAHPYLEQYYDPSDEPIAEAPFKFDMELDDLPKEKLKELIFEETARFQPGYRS
Chain of matrix metalloproteinase-9 (MMP-9) (P14780 94-707): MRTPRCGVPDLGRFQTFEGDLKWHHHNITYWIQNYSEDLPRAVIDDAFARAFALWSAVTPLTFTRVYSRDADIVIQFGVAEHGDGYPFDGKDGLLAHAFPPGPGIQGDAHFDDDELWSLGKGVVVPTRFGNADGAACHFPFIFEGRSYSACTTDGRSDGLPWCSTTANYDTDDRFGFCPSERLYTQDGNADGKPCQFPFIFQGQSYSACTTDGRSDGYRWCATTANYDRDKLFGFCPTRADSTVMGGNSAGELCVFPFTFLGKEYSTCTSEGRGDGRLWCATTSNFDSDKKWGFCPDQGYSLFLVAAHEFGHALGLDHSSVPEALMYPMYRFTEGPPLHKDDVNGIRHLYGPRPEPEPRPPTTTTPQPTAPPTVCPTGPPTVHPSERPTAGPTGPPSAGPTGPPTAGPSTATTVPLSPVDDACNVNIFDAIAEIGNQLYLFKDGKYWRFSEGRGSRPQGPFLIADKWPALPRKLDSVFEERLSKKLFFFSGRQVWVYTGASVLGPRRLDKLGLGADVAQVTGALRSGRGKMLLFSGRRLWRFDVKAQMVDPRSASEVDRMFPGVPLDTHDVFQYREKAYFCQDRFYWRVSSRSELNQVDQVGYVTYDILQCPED
Chain of tumor necrosis factor (TNF-α) (P01375 77-233 limits assumed): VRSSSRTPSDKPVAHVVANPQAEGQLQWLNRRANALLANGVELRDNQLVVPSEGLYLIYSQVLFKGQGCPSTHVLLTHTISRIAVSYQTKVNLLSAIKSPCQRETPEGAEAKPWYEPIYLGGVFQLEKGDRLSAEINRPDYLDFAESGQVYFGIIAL

SMILES | Kd [1] | kon [1] | koff [1] | Kd [4] | other results
COc1cc2c(cc1CC=C(C)C)C(=O)C[C@@H](c1ccc(O)cc1)O2 [Bavachinin A] | 6.05 µM | – | – | – | –
COc1ccc(-c2coc3cc(O)ccc3c2=O)cc1 [Formononetin] | – | – | – | – | Kd [2]: 32.5 µM
O=C(/C=C/c1ccc(O[C@@H]2O[C@H](CO)[C@@H](O)[C@H](O)[C@H]2O)cc1)c1ccc(O)cc1O [Isoliquiritin] | – | – | – | 2.7 µM | Kd [3]: 3.6 µM
COc1ccc(-c2coc3cc(O[C@@H]4O[C@H](CO)[C@@H](O)[C@H](O)[C@H]4O)ccc3c2=O)cc1 [Ononin] | 41.4 µM | – | – | – | –

Now from value to compound, other results behind:

Kd [1] | kon [1] | koff [1] | Kd [4] | SMILES | other results
26.6 µM | 9290 M⁻¹ s⁻¹ | 0.247 s⁻¹ | – | CC(C)=CCc1cc2c(cc1O)O[C@H](c1ccc(O)cc1)CC2=O [Bavachin] | –
382 µM | 258 M⁻¹ s⁻¹ | 0.0984 s⁻¹ | 105 µM | O=C1C[C@@H](c2ccc(O[C@@H]3O[C@H](CO)[C@@H](O)[C@H](O)[C@H]3O)cc2)Oc2cc(O)ccc21 [Liquiritin] | kon ([4]; read-out: Ka (association rate constant)): 251 M⁻¹ s⁻¹; koff ([4]; read-out: Kd (dissociation rate constant)): 0.0264 s⁻¹

— PMC8055291 (Journal of Inflammation Research, 2021)
